Assay results from ChEMBL document CHEMBL4350976, “Sequence modification of heptapeptide selected by phage display as homing device for HT-29 colon cancer cells to improve the anti-tumour activity of drug delivery systems” (Eur J Med Chem, 2019).
Where a SMILES comes first, the peptide text is derived from it. The star is where a group is joined. X1 = COc1cccc2c1C(=O)c1c(O)c3c(c(O)c1C2=O)C[C@@](O)(/C(C)=N/OCC(=O)*)C[C@@H]3O[C@H]1C[C@H](N)[C@H](O)[C@H](C)O1

Experiments:
[1] = Stability in human plasma assessed as parent compound remaining at 30 uM measured after 1 hr by LC/MS analysis; type: ADME, cell-free
Summary of the method: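 Conjugates were incubated in 90% human plasma from a healthy volunteer. Samples were taken at 0, 5 and 60 min and analysed by HPLC-MS.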

4T1 = test: Cytostatic activity against mouse 4T1 cells preincubated for 24 hrs under serum free condition followed by compound washout and further incubation for 48 hrs in presence of serum by MTT assay; type: functional, cell-based
Summary of the method: (§1)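 Cells were grown at 37 °C in 5% CO2 in medium with 10% heat-inactivated FBS (20% for OVCAR-3) plus penicillin/streptomycin. The medium was RPMI-1640 for most lines, DMEM for U-87 MG and MRC-5, and IMDM for PE/CA-PJ lines. Seeding was 3×10^3–10×10^3 cells per well. Cells had 24 h compound exposure, a wash, and 48 h further culture. Read-out was MTT, normalized to untreated cells and fitted by nonlinear regression for IC50.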

WiDr = test: Cytostatic activity against human WiDr cells preincubated for 24 hrs under serum free condition followed by compound washout and further incubation for 48 hrs in presence of serum by MTT assay; type: functional, cell-based; summary of the method: as §1
A2058 = test: Cytostatic activity against human A2058 cells preincubated for 24 hrs under serum free condition followed by compound washout and further incubation for 48 hrs in presence of serum by MTT assay; type: functional, cell-based; summary of the method: as §1
[2] = Drug uptake in lysosome of human HT-29 cells assessed as increase in fluorescence at 50 uM after 30 mins by LysoTracker deep red staining based confocal microscopic analysis; type: ADME, subcellular; conditions: ht-29, 0.5 h
Summary of the method: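 HT-29 cells were exposed to 50 µM conjugate for 30 min before imaging. Lysosomes were stained with LysoTracker Deep Red and mitochondria with MitoTracker Deep Red. Confocal imaging detected Dau at 550–600 nm.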

HT-29 = test: Cytotoxicity against human HT-29 cells assessed as reduction in cell viability by measuring decrease in fluorescence intensity at 100 uM incubated for 3 hrs by flow cytometry; type: cell-based; conditions: ht-29, 3 h
MDA-MB-231 = test: Potency index, ratio of compound IC50 to Daunomycin IC50 for human MDA-MB-231 cells preincubated for 24 hrs under serum free condition followed by compound washout and further incubation for 48 hrs in presence of serum by MTT assay; type: functional
NCI-H1650 = test: Potency index, ratio of compound IC50 to Daunomycin IC50 for human NCI-H1650 cells preincubated for 24 hrs under serum free condition followed by compound washout and further incubation for 48 hrs in presence of serum by MTT assay; type: functional
OVCAR-3 = test: Potency index, ratio of compound IC50 to Daunomycin IC50 for human OVCAR3 cells preincubated for 24 hrs under serum free condition followed by compound washout and further incubation for 48 hrs in presence of serum by MTT assay; type: functional
PANC-1 = test: Potency index, ratio of compound IC50 to Daunomycin IC50 for human PANC1 cells preincubated for 24 hrs under serum free condition followed by compound washout and further incubation for 48 hrs in presence of serum by MTT assay; type: functional
PC-3 = test: Potency index, ratio of compound IC50 to Daunomycin IC50 for human PC3 cells preincubated for 24 hrs under serum free condition followed by compound washout and further incubation for 48 hrs in presence of serum by MTT assay; type: functional

COc1cccc2c1C(=O)c1c(O)c3c(c(O)c1C2=O)C[C@@](O)(/C(C)=N/OCC(=O)N[C@@H](CC(C)C)C(=O)N[C@@H](CCCNC(=N)N)C(=O)N[C@@H](CCCNC(=N)N)C(=O)N[C@@H](Cc1ccc(O)cc1)C(=O)N[C@H](C(=O)N[C@@H](Cc1cnc[nH]1)C(=O)N[C@@H](CC(C)C)C(=O)N[C@@H](Cc1ccccc1)C(=O)N[C@@H](Cc1ccc(O)cc1)C(=O)N[C@@H](C)C(=O)N[C@H](C(N)=O)[C@@H](C)O)C(C)C)C[C@@H]3O[C@H]1C[C@H](N)[C@H](O)[C@H](C)O1 (X1-LRRYVHLFYAT-NH2)
Stability [1]: Stable
IC50 (4T1): 11.6 µM
IC50 (WiDr): 15.1 µM
IC50 (A2058): 3.5 µM
Drug uptake [2]: Active
Activity (HT-29): Toxic
Ratio IC50 (MDA-MB-231): 86.6
Ratio IC50 (NCI-H1650): 60.1
Ratio IC50 (OVCAR-3): 24
Ratio IC50 (PANC-1): 57.7
Ratio IC50 (PC-3): 226.7
